Screening data as filed in PubChem BioAssay.
Sampled rows, rich in hits. Any-hit rate of the full collection: about 2.3%.
TRPC4 block: inhibitors of mouse TRPC4 channel, primary screen, Fluo4 calcium, HEK293 TRPC4beta/mu-opioid cells; DAMGO-evoked Fluo4 calcium flux; active compounds read low; Short transient receptor potential channel 4 (Mus musculus), Q9QUQ5; 300,000 tested, 0.39% active; B-score at 10 µM; AID 2247, 2010;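 active means B-score over 3 SD under the library average, no early fluorescence shift, positive overall ratio signal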
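material = TRPC4beta/mu-opioid receptor HEK293 cell line | probe or stimulus = sequential submaximal and maximal DAMGO stimulation | compound dosing = one concentration per compound | measured by = Fluo4 Ca2+ flux fluorescence | evaluation = integrated fluorescence ratio relative to baseline, converted to per-well B score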
TRPC4 potent: positive allosteric modulators of TRPC4, primary screen, cell-based, mouse TRPC4beta, HEK293 mu-opioid, Fluo-4 calcium; AID 2227, 2009; B-score at 10 µM; 310,000 tested, 0.42% active; DAMGO EC20, Fluo-4 Ca2+ flux; active compounds read high;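 active means B-score of calcium response area above 5 SD of library B-scores, with initial fluorescence ratio within 5 SD of library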
TRPC6 act: mouse TRPC6 channel activators, primary screen, cell-based, HEK293, membrane potential dye | Short transient receptor potential channel 6 (Mus musculus), Q61143 | HEK293-TRPC6 membrane potential dye fluorescence; active compounds read high | B-score at 10 µM | 310,000 tested, 0.13% active;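 active means B-score of the integrated fluorescence ratio above library mean plus 3 SD, and starting fluorescence ratio within library mean plus 5 SD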;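 further: higher score means more depolarization so channel activation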
TRPC4 act: activators of mouse TRPC4 channel, primary screen, Fluo4 calcium, HEK293 TRPC4beta/mu-opioid cells. Short transient receptor potential channel 4 (Mus musculus), Q9QUQ5. Fluo4 calcium fluorescence; active compounds read high. B-score at 10 µM. 310,000 tested, 0.49% active. AID 2237, 2010;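 active means B-score above 5 SD of library B-scores, and initial fluorescence ratio not above library mean plus 5 SD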;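 further: positive B-score marks a calcium rise read as TRPC4 activation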
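system = HEK293 cells stably co-expressing mouse TRPC4beta and mu-opioid receptor | schedule = Fluo4 dye loading 45 min at room temperature, 110 s recording | measure = B-scored integrated calcium fluorescence ratio | signal = Fluo4 calcium-sensitive dye fluorescence, kinetic, 1 Hz baseline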
TRPC6 inhibitor: mouse TRPC6 channel inhibitors, primary screen, cell-based, HEK293, membrane potential dye. Short transient receptor potential channel 6 (Mus musculus), Q61143. ACh-evoked depolarization; active compounds read low. B-score at 10 µM. 310,000 tested, 1.1% active;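 active means B-score under library mean minus 3 SD, initial fluorescence not abnormally high, positive integrated signal ratio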;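 further: B-score derived from integrated fluorescence ratio over the kinetic read; more negative B-score means stronger inhibition of depolarization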
Of the large screens only hits and unclear results are named; the others gave an inactive call.

COc1ccc(Br)cc1CN1CCCC(C(=O)N2CCCCCC2)C1 (centres undefined)	TRPC4 block -6
COc1ccc(CNC(=O)CSc2nc3ccc(C)cc3[nH]2)cc1OC	none
CC(CNC(=O)CCS(=O)(=O)c1cc2c(cc1Cl)NC(=O)CO2)c1ccccc1 (centres undefined)	none
CC1CCN(CCCNC(=O)c2cn(C)c3ccc(S(=O)(=O)N4CCCC4)cc3c2=O)CC1	none
CCOC(=O)c1c(-c2ccco2)csc1NC(=O)COC(=O)c1cnc(C)cn1	none
Cc1ccc(C(C)C)cc1OCC(=O)Nc1ccc(N2CCCCC2)cc1	none
Cc1ccn2cc(CCNC(=O)C3CC=CCC3C(=O)O)nc2c1 (centres undefined)	TRPC4 act 202
O=C(NCC1(c2ccccc2)CCOCC1)c1cccs1	none
c1ccc2c(-c3[nH]ncc3CNCCCn3ncc4ccccc43)cccc2c1	TRPC4 act 64
CCn1c(=O)c(C(=O)NNC(=O)c2ccccc2Cl)c(O)c2ccccc21	TRPC4 act 51
O=C(CSc1nnc(-c2ccccc2)o1)c1ccc2c(c1)OCCO2	TRPC4 block -6
O=C(CCNC(=O)c1ccccc1Cl)Nc1ccccc1N1CCCC1	none
c1ccc(C2c3[nH]c4ccccc4c3CCN2Cc2cccn2-c2ccccn2)nc1 (centres undefined)	none
COc1ccc(CN2CC(C(=O)N3CC(C)CC(C)C3)CC2=O)cc1 (centres undefined)	none
CN(C)c1ccc(N=Nc2cccc(F)c2)cc1	none
Cc1ccc(-n2c(SCc3cc(=O)n4ccsc4n3)nnc2-c2cccnc2)c(C)c1	TRPC4 block -7
Cc1ccc(C2=NOC3(CC(=O)N(c4ccc(C)cc4)C3=O)C2)cc1 (centres undefined)	none
O=C(O)C1=C[C@H](c2ccc3c(c2)OCO3)C[C@H](OCCCCO)O1	none
CC(=O)Nc1cccc(C(=O)NCC2(N3CCCCC3)CCCCC2)c1	TRPC4 block -6
CC(O)[C@H]1CNCCN1CC1(c2ccccc2)CC1 (some centres undefined)	none
CN(C)c1ccc(C(CNC(=O)Cc2cccc3ccccc23)N(C)C)cc1 (centres undefined)	TRPC4 act 77
CN(C)C(CNC(=O)/C=C/c1cccc(Cl)c1)c1ccccc1 (centres undefined)	TRPC4 act 199
Cc1cc(S(=O)(=O)NCc2ccccc2)ccc1OCC(=O)N1CCCC1	none
Cc1ccc(C2N(c3ccc(Cl)c(Cl)c3)C(=O)C3CCCN32)o1 (centres undefined)	TRPC4 potent 15, TRPC4 act 122
O=c1c2c(-c3ccccc3)csc2ncn1/N=C/c1cccc([N+](=O)[O-])c1O	TRPC4 block -8, TRPC4 act 68
COCCn1c(=S)[nH]c2cc(C(=O)NCCc3ccccc3)ccc2c1=O	none
OCCC1CN(Cc2ccccc2-c2ccco2)CCN1Cc1ccccc1 (centres undefined)	TRPC4 act 113
CN(C)CCCN(C(=O)c1ccc(S(=O)(=O)N(C)C2CCCCC2)cc1)c1nc2ccc(F)cc2s1	TRPC4 act 140
Cc1c(N)c(C(C)(C)C)cc(C(C)(C)C)c1[N+](=O)[O-]	TRPC4 block -6
CCOc1ccc(-c2cccc(NC(=O)c3cccs3)c2)nn1	none
O=C(CCNC(=O)c1ccc(Br)cc1)Nc1ccccc1N1CCCCC1	TRPC4 block -6
CCCNC(=O)c1c[nH]c2ccc(S(=O)(=O)N(C)c3ccc(OCC)cc3)cc2c1=O	none
CC1CC(C)CN(CCCNC(=O)c2ccc3c(c2)NC(=O)CS3)C1 (centres undefined)	TRPC4 act 69
CCn1c(N)[n+](CC(=O)Nc2ccc(SC(F)F)cc2)c2ccccc21	TRPC4 act 156
CCOC(=O)C1(CCCc2ccccc2)CCN(Cc2cnn(C)c2)CC1	TRPC4 act 120
COc1ccc(S(=O)(=O)N2CCCC(C(=O)N3CCOCC3)C2)cc1OC (centres undefined)	none
O=C(CN1CCN(S(=O)(=O)c2ccc(Br)cc2)CC1)N/N=C/c1ccncc1	TRPC4 potent 15
COc1cccc(C(CNC(=O)C(c2ccccc2)c2ccccc2)N(C)C)c1 (centres undefined)	TRPC4 block -6
CCN(CC)CCOC(=O)C1(c2ccccc2)CCOCC1	TRPC4 act 60
C=CCc1cc(Cl)ccc1OCCCNC(C)C	none
CCCCCCOc1ccc(/C(C)=N/NC2=NCCN2)cc1[N+](=O)[O-]	none
COCCNC(=O)Cn1ccc2cc(S(=O)(=O)N3CCCCC3)ccc21	none
Cc1ccc2nc(-c3ccncc3)cc(-c3ccccc3)c2c1	none
CC(=O)Nc1ccc(Nc2ccc3c4c(cc(=O)n3C)-c3ccccc3C(=O)c24)cc1	none
CCCCN(C)CCNC(=O)c1c[nH]c2ccc(S(=O)(=O)N(CC)CC)cc2c1=O	TRPC4 potent 20
Cc1cc(C)c2c(=O)n(CC(=O)NCCCN3CCOCC3)sc2n1	none
CCOc1cc(N2CCOCC2)c(OCC)cc1NC(=O)c1ccc2ccccc2n1	TRPC4 potent 11
Cc1ccc(C)c(N2CCN(C(=O)C3CCCN(c4ncnc5c4nc4n5CCCCC4)C3)CC2)c1 (centres undefined)	TRPC4 potent 15
Clc1cccc(C[n+]2cc(-c3ccccc3)n3c2CCC3)c1	TRPC4 block -6
O=C(NCc1ccco1)c1sc(=S)n2c1[nH]c(=O)c1ccccc12	TRPC4 act 114
CC(C)CCc1noc(CN2CCN(c3ccc(Cl)cn3)CC2)n1	TRPC4 potent 16
CC1CC(C)CN(CCCNS(=O)(=O)c2cc(Br)cc3c2N(C(=O)C2CC2)CC3)C1 (centres undefined)	TRPC4 act 115
O=C(OCCN1CCN(c2ncc(C(F)(F)F)cc2Cl)CC1)c1ccc(F)cc1	TRPC4 potent 10
CCc1cc2c(SCC(=O)N(C)C3CCS(=O)(=O)C3)ncnc2s1 (centres undefined)	TRPC4 potent 28
CCOc1ccccc1NC(=O)CCCn1cc([N+](=O)[O-])cn1	none
Cc1ccc(CNC(=O)CCSCc2ccccc2F)cc1	none
CN1CCN(c2nc3c(c(=O)[nH]c(=O)n3C)n2Cc2ccccc2)CC1	none
COc1ccc(-c2nn(-c3ccccc3)cc2C(=O)NCC2CCCO2)cc1 (centres undefined)	TRPC4 act 49
CN1CCN(CCOc2cccc(Cl)c2)CC1	TRPC4 potent 14
CC(C)c1ccc(NC(=S)N(C)CCc2ccccn2)cc1	TRPC4 act 107
